Screening data: PubChem BioAssay, several laboratories
p-CIP stab down – lowers stability of the mouse p/CIP coactivator protein; decrease of EGFP signal, % at 10 µM; Q05BA5; actives 0.01% (n = 290,000); AID 1984; F442A p/CIP-EGFP cells, EGFP fluorescence, 16 h;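 active = EGFP signal decrease of at least 30% at 10 µM or well 3 SD below plate mean, unless failing retest; inactive = the rest, including hits failing retest or dose response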
Arrestin-AP2 inh – inhibitors of human beta-arrestin and AP2 interaction; FITC-arrestin peptide / GST-AP2 beads, flow cytometry; AP2 beta2 appendage carries R879A mutation; actives 0.31% (n = 340,000); inhibition, % at 10 µM;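 active = inhibition above a set limit, near 3 SD of compounds lacking own fluorescence, cut at about 54% in these data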;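 note: plate controls were DMSO wells for no effect and 5 µM unlabelled arrestin peptide for full effect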
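system = GST-tagged AP2 beta2-adaptin appendage (R879A) on 4 µm glutathione beads | reagent = FITC-labelled arrestin peptide probe, 50 nM final | schedule = compound with beads 12 min RT, then probe 1 h RT | signal = HyperCyt-sampled flow cytometry, FL1 channel, ex 488/em 535 nm | read-out = percent response from loss of bead-bound FITC fluorescence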
CTSL1 counter – counter-screen for PFM18AAP inhibitors: inhibitors of F. hepatica cathepsin L1; inhibition, % at 5.96 µM; actives 0.49% (n = 300,000); recombinant F. hepatica cathepsin L1, Z-Leu-Arg-MCA fluorescence;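 active = inhibition above the mean of all tested compounds plus 3 SD, set per screening campaign, cut at about 17% in these data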;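 note: 0% = plate median of test compound wells and 100% = 1 µM Z-Phe-Ala-diazomethylketone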
Hep lipid drop – hepatic lipid droplet formation modulation | AML12 mouse hepatocytes, oleate lipid droplets, BODIPY imaging | actives 0.4% (n = 240,000) | AID 1656 | inhibition, % at 6.5 µM;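 active = lipid droplet intensity inhibited by at least 50%, with more than 500 cells counted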
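Test system: AML12 hepatocytes (mouse); reagent: oleate loading, 100 µM; dosing: one dose, 6.5 µM compound; incubation: overnight exposure; signal: fluorescence imaging, 20x objective, two fields per well; read-out basis: % inhibition of corrected integrated BODIPY droplet signal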
Arr AP2 CP1 – inhibitors of human beta-arrestin and AP2 interaction; shares compounds with Arrestin-AP2 inh; GST-AP2 beads, FITC arrestin peptide binding, flow cytometry; GST-fused beta2-adaptin appendage, R879A mutant; inhibition, % at 10 µM; actives 2% (n = 1,300); AID 504908;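 active = inhibition above a set limit, roughly 3 SD of non-fluorescent compound noise, cut at about 38% in these data; inactive = inhibition at or below that limit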;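 note: loss of bead fluorescence from 50 nM FITC arrestin peptide bound to appendage; 0% = negative control wells and 100% = excess unlabelled arrestin peptide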
GST GSH counter – counter-screen for beta-arrestin AP2 inhibitors: GST-GSH bead binding; shares compounds with Arrestin-AP2 inh; GST-fluorescein binding to GSH beads, fluorescence; inhibition, % at 10 µM; actives 2% (n = 1,300);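 active = inhibition above 50%, about 3 SD of the inhibition seen with non-fluorescent compounds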;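 note: fluorescein maleimide labelled GST captured on 4 micron glutathione beads; higher means more loss of bead fluorescence from quenching or blocked binding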
Active calls of the source: *; . = no result shown. The list is not random: actives were taken first. Their share in the collection is about 1%.

SMILES	p-CIP stab down	Arrestin-AP2 inh	CTSL1 counter	Hep lipid drop	Arr AP2 CP1	GST GSH counter
CCCCCOc1ccc(NC(=O)C2OC3OC(C)(C)OC3C3OC(C)(C)OC23)cc1 (stereo not drawn)	-12	107*	2	13	0	10
COc1ccc(NC(=O)CSc2nnc(-c3ccc(C)cc3)n2N)cc1	-18	-3	2	.	.	.
CC(C)Sc1ncc(S(=O)(=O)c2ccccc2)c(=O)[nH]1	3	57*	0	23	9	4
CCOC(=O)C1=C(COC(=O)COc2ccc(C(=O)CC)cc2)NC(=O)NC1C (stereo not drawn)	.	15	-10	.	-14	-1
Cc1cc(C)c(NC(=O)C2c3ccccc3Oc3ccccc32)c(C)c1	0	-11	-1	-6	.	.
O=C(CCC1CCCN(C(=O)c2ccc3cc[nH]c3c2)C1)NCc1ccc(F)c(F)c1 (stereo not drawn)	-14	58*	-5	-16	9	-7
O=C(CNC(=O)c1ccccc1)NCC(c1ccco1)N1CCCC1 (stereo not drawn)	.	21	.	.	.	.
CC(C)Cn1c(N)c(C(=O)COC(=O)c2ccccc2F)c(=O)n(C)c1=O	-17	4	-6	1	-1	0
CN(C)S(=O)(=O)c1ccc(NC(=O)CN2CCCC2c2ccc3c(c2)OCCCO3)cc1 (stereo not drawn)	.	-4	.	.	.	.
Brc1cccc(CNCc2cccs2)c1	-13	55*	-3	0	-12	-8
NS(=O)(=O)c1ccc(N/N=C/c2ccc(O)c(O)c2O)c([N+](=O)[O-])c1	-5	78*	.	19	41*	14
CCOc1ccc(S(=O)(=O)NC2CCCCCC2)cc1	-2	57*	2	0	-3	1
COc1ccc(OC)c(Nc2nc(NCCCN(C)C)nc(N)c2[N+](=O)[O-])c1	-1	9	3	-9	.	.
CN(Cc1cccc(F)c1)C(=O)c1ccc(S(=O)(=O)N2CCOCC2)cc1	.	63*	.	.	-4	-7
O=C(Oc1ccccc1F)c1ccc2c(=O)n3c(nc2c1)CCC3	.	57*	5	.	5	-1
COc1ccc([N+](=O)[O-])cc1NC(=S)NC(C)=O	-8	-9	1	2	.	.
CC(C)c1ccc(N2C(=O)C(Cl)=C(N3CCOCC3)C2=O)cc1	2	19	3	1	.	.
O=C(NCCN1CCOCC1)C1CCC(=O)N1Cc1ccccc1Cl (stereo not drawn)	5	12	1	-6	10	-2
COc1ccc(NC(=O)/C(C#N)=C\C=C\c2ccco2)cc1	-3	72*	6	16	-11	2
COc1ccc(S(=O)(=O)NCCC(=O)N2CCCC2)cc1N(C)S(C)(=O)=O	11	56*	6	-4	-2	-10
Cc1ccc(S(=O)(=O)CCC(=O)Nc2nc(-c3ccncc3)cs2)cc1	-3	-12	0	-12	.	.
C#CCOCCOCCOCCNc1nc(N2CCN(C(=O)[C@H]([C@@H](C)CC)n3cc([C@@H](N)Cc4ccc(O)cc4)nn3)CC2)nc(N2CCN(C(=O)[C@H]([C@@H](C)CC)n3cc([C@@H](N)CC(C)C)nn3)CC2)n1	2	25	9	-1	.	.
CCc1ccc(NC(=O)C2CCN(S(=O)(=O)c3c(C)noc3/C=C/N(C)C)CC2)cc1	9	55*	1	-8	4	-8
CC1CC(C)CN(C(=O)COC(=O)CN2C(=O)c3ccccc3C2=O)C1 (stereo not drawn)	.	-4	.	.	.	.
CCOc1ccc(S(=O)(=O)Nc2ccn(C)n2)cc1	.	77*	.	.	-16	1
O=C(NCc1cccnc1)/C(=C\c1ccc(-c2ccc(Cl)c(Cl)c2)o1)S(=O)(=O)c1ccccc1	-13	1	1	-18	.	.
CCN(C(=O)CN1CCN(c2ccccc2)CC1)c1c(N)n(Cc2ccccc2)c(=O)[nH]c1=O	-15	-4	-7	.	.	.
CCOC(=O)C1=C(COC(=O)COc2ccc(C#N)cc2)NC(=O)NC1C (stereo not drawn)	-9	5	-7	1	2	-3
Nc1ccc2c(C(F)(F)F)cc(C(F)(F)F)nc2n1	-2	56*	1	9	-3	-6
